Laboratory results as given in ChEMBL document CHEMBL1268967, “Synthesis and biological evaluation of furoxan-based nitric oxide-releasing derivatives of glycyrrhetinic acid as anti-hepatocellular carcinoma agents” (Bioorg Med Chem Lett, 2010).
Active and inactive are the calls of the source. The calls are words filed in the database; no cut-off is given here.

Experiments:
[1] = Antiproliferative activity against human L02 cells at 10 uM after 24 hrs by MTT assay; type: cell-based; conditions: for Activity: l02, 24 h, 10 µM; for inhibition at 24 h, 10 µM: L02 cells
How it was run: (§1)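 Cells cultured in DMEM with 10% heat-inactivated fetal calf serum at 37 °C, 5% CO2, plated overnight and then exposed to 10 µM compound for 24 h. MTT was added for the last 4 h, formazan dissolved in DMSO and read at 570 nm. Values are mean % cytotoxicity ± SD from three separate experiments.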

Bel-7402 [2] = assay: Antiproliferative activity against human Bel7402 cells at 10 uM after 24 hrs by MTT assay; type: functional; conditions: for inhibition of growth at 10 µM: Bel-7402, 24 h, read-out: GI; how it was run: as §1
HepG2 [3] = assay: Antiproliferative activity against human HepG2 cells after 24 hrs by MTT assay; type: functional, cell-based; conditions: HepG2, 24 h
How it was run: (§2)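 Cells grown in DMEM with 10% heat-inactivated fetal calf serum at 37 °C, 5% CO2; 3 × 10^5 cells/well plated overnight, then exposed in triplicate to a range of concentrations for 24 h. MTT (5 mg/mL) was added for the final 4 h, formazan dissolved in DMSO, absorbance at 570 nm. IC50 is the mean of dose–response curves from at least three independent experiments.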

Bel-7402 [4] = assay: Antiproliferative activity against human Bel7402 cells after 24 hrs by MTT assay; type: functional, cell-based; conditions: Bel-7402, 24 h; how it was run: as §2
HepG2 [5] = assay: Induction of nitric oxide release in human HepG2 cells at 100 uM […] by Griess assay; type: functional, cell-based
Bel-7402 [6] = assay: Induction of nitric oxide release in human Bel7402 cells at 100 uM […] by Griess assay; type: functional, cell-based
[7] = Toxicity in human L02 cells assessed as induction of nitric oxide release at 100 uM […] by Griess assay; type: cell-based; conditions: l02, 100 µM
Bel-7402 [8] = assay: Induction of nitric oxide release in human Bel7402 cells at 5 uM for 24 hrs pretreated with hemoglobin for 1 hr by Griess assay; type: functional, cell-based
How it was run: (§3)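 BEL-7402 cells in 24-well plates were pretreated in triplicate with hemoglobin (0, 1, 5, 10 or 20 µM) for 1 h, then given compound at 5 or 10 µM for 24 h. NO in the cells was measured by Griess assay and reported as mean concentration for each condition.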

Bel-7402 [9] = assay: Antiproliferative activity against human Bel7402 cells at 5 uM for 24 hrs pretreated with hemoglobin for 1 hr by MTT assay; type: functional, cell-based
How it was run: (§4)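 BEL-7402 cells in 24-well plates were pretreated in triplicate with hemoglobin (0, 1, 5, 10 or 20 µM) for 1 h as an NO scavenger. Compound was then added at 5 or 10 µM for 24 h and cytotoxicity read by MTT. Data are mean % cytotoxicity for each condition.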

Bel-7402 [10] = assay: Induction of nitric oxide release in human Bel7402 cells at 10 uM for 24 hrs pretreated with hemoglobin for 1 hr by Griess assay; type: functional, cell-based; how it was run: as §3
Bel-7402 [11] = assay: Antiproliferative activity against human Bel7402 cells at 10 uM for 24 hrs pretreated with hemoglobin for 1 hr by MTT assay; type: functional, cell-based; how it was run: as §4

Structure (SMILES) | IC50 (HepG2 [3]) [µM] | IC50 (Bel-7402 [4]) [µM] | further results
O=S(=O)(c1ccccc1)c1c(OCCCCO)no[n+]1[O-] |  |  | Activity [1]: Toxic; growth inhibition (GI) (Bel-7402 [2]): Active
CC1(C)[C@@H](O)CC[C@]2(C)[C@H]3C(=O)C=C4[C@@H]5C[C@@](C)(C(=O)NCC(=O)OCCCCOc6no[n+]([O-])c6S(=O)(=O)c6ccccc6)CC[C@]5(C)CC[C@@]4(C)[C@]3(C)CC[C@@H]12 | 6.78 | 0.25 | inhibition at 24 h, 10 µM [1]: < 18%; inhibition of growth at 10 µM (Bel-7402 [2]): > 83.5%; Activity (HepG2 [5]): Active; Activity (Bel-7402 [6]): Active; Activity [7]: Non-toxic; growth inhibition (GI) (Bel-7402 [8]): inactive; Activity (Bel-7402 [9]): inactive; growth inhibition (GI) (Bel-7402 [10]): inactive; Activity (Bel-7402 [11]): inactive
CC1(C)[C@@H](O)CC[C@]2(C)[C@H]3C(=O)C=C4[C@@H]5C[C@@](C)(C(=O)O)CC[C@]5(C)CC[C@@]4(C)[C@]3(C)CC[C@@H]12 [ENOXOLONE] | > 50 | > 50 | 
O=S(=O)(c1ccccc1)c1c(OC/C=C/CO)no[n+]1[O-] |  |  | Activity [1]: Toxic; growth inhibition (GI) (Bel-7402 [2]): Active
COC(=O)[C@@]1(C)CC[C@]2(C)CC[C@]3(C)C(=CC(=O)[C@@H]4[C@@]5(C)CC[C@H](OC(=O)CCC(=O)OCC#CCOc6no[n+]([O-])c6S(=O)(=O)c6ccccc6)C(C)(C)[C@@H]5CC[C@]43C)[C@@H]2C1 | 11.6 | 13.4 | 
CC1(C)[C@@H](O)CC[C@]2(C)[C@H]3C(=O)C=C4[C@@H]5C[C@@](C)(C(=O)NCC(=O)OCCOc6no[n+]([O-])c6S(=O)(=O)c6ccccc6)CC[C@]5(C)CC[C@@]4(C)[C@]3(C)CC[C@@H]12 | 9.06 | 1.38 | 
CC(=O)O[C@H]1CC[C@]2(C)[C@H]3C(=O)C=C4[C@@H]5C[C@@](C)(C(=O)NCCOc6no[n+]([O-])c6S(=O)(=O)c6ccccc6)CC[C@]5(C)CC[C@@]4(C)[C@]3(C)CC[C@H]2C1(C)C | 23.7 | 14.2 | 
COc1cccc2c1C(=O)c1c(O)c3c(c(O)c1C2=O)C[C@@](O)(C(=O)CO)C[C@@H]3O[C@H]1C[C@H](N)[C@H](O)[C@H](C)O1 [DOXORUBICIN] | 2.03 | 0.9 | 
COC(=O)[C@@]1(C)CC[C@]2(C)CC[C@]3(C)C(=CC(=O)[C@@H]4[C@@]5(C)CC[C@H](OC(=O)CCC(=O)NCCOc6no[n+]([O-])c6S(=O)(=O)c6ccccc6)C(C)(C)[C@@H]5CC[C@]43C)[C@@H]2C1 | 2.9 | 2.94 | 
COC(=O)[C@@]1(C)CC[C@]2(C)CC[C@]3(C)C(=CC(=O)[C@@H]4[C@@]5(C)CC[C@H](OC(=O)CCC(=O)OCCCOc6no[n+]([O-])c6S(=O)(=O)c6ccccc6)C(C)(C)[C@@H]5CC[C@]43C)[C@@H]2C1 | 13.4 | 9.22 | 
COC(=O)[C@@]1(C)CC[C@]2(C)CC[C@]3(C)C(=CC(=O)[C@@H]4[C@@]5(C)CC[C@H](OC(=O)CCC(=O)OCCOCCOc6no[n+]([O-])c6S(=O)(=O)c6ccccc6)C(C)(C)[C@@H]5CC[C@]43C)[C@@H]2C1 | 15.7 | 19.9 | 
O=S(=O)(c1ccccc1)c1c(OCC#CCO)no[n+]1[O-] |  |  | Activity [1]: Toxic; growth inhibition (GI) (Bel-7402 [2]): Active
CC(=O)O[C@H]1CC[C@]2(C)[C@H]3C(=O)C=C4[C@@H]5C[C@@](C)(C(=O)OCCCOc6no[n+]([O-])c6S(=O)(=O)c6ccccc6)CC[C@]5(C)CC[C@@]4(C)[C@]3(C)CC[C@H]2C1(C)C | 11.5 | 15.3 | 
CC1(C)[C@@H](O)CC[C@]2(C)[C@H]3C(=O)C=C4[C@@H]5C[C@@](C)(C(=O)NCC(=O)OCC#CCOc6no[n+]([O-])c6S(=O)(=O)c6ccccc6)CC[C@]5(C)CC[C@@]4(C)[C@]3(C)CC[C@@H]12 | 3.39 | 0.84 | inhibition at 24 h, 10 µM [1]: < 18%; inhibition of growth at 10 µM (Bel-7402 [2]): > 83.5%; Activity (HepG2 [5]): Active; Activity (Bel-7402 [6]): Active; Activity [7]: Non-toxic
COC(=O)[C@@]1(C)CC[C@]2(C)CC[C@]3(C)C(=CC(=O)[C@@H]4[C@@]5(C)CC[C@H](OC(=O)CCC(=O)OCCOc6no[n+]([O-])c6S(=O)(=O)c6ccccc6)C(C)(C)[C@@H]5CC[C@]43C)[C@@H]2C1 | 18.2 | 7.85 | 
CC(=O)O[C@H]1CC[C@]2(C)[C@H]3C(=O)C=C4[C@@H]5C[C@@](C)(C(=O)OCCOc6no[n+]([O-])c6S(=O)(=O)c6ccccc6)CC[C@]5(C)CC[C@@]4(C)[C@]3(C)CC[C@H]2C1(C)C | 14.7 | 3.84 | 
CC(=O)O[C@H]1CC[C@]2(C)[C@H]3C(=O)C=C4[C@@H]5C[C@@](C)(C(=O)OCC#CCOc6no[n+]([O-])c6S(=O)(=O)c6ccccc6)CC[C@]5(C)CC[C@@]4(C)[C@]3(C)CC[C@H]2C1(C)C | 7.5 | 15 | 
CC(O)CCOc1no[n+]([O-])c1S(=O)(=O)c1ccccc1 (centres undefined) |  |  | Activity [1]: Toxic; growth inhibition (GI) (Bel-7402 [2]): Active
CC(=O)O[C@H]1CC[C@]2(C)[C@H]3C(=O)C=C4[C@@H]5C[C@@](C)(C(=O)NCC(=O)OCCOCCOc6no[n+]([O-])c6S(=O)(=O)c6ccccc6)CC[C@]5(C)CC[C@@]4(C)[C@]3(C)CC[C@H]2C1(C)C | 6.4 | 9.47 | 
CC1(C)[C@@H](O)CC[C@]2(C)[C@H]3C(=O)C=C4[C@@H]5C[C@@](C)(C(=O)NCC(=O)OCCOCCOc6no[n+]([O-])c6S(=O)(=O)c6ccccc6)CC[C@]5(C)CC[C@@]4(C)[C@]3(C)CC[C@@H]12 | 5.18 | 3.78 | 
COC(=O)[C@@]1(C)CC[C@]2(C)CC[C@]3(C)C(=CC(=O)[C@@H]4[C@@]5(C)CC[C@H](OC(=O)CCC(=O)OCCCCOc6no[n+]([O-])c6S(=O)(=O)c6ccccc6)C(C)(C)[C@@H]5CC[C@]43C)[C@@H]2C1 | 36.5 | 8.2 | 
CC(=O)O[C@H]1CC[C@]2(C)[C@H]3C(=O)C=C4[C@@H]5C[C@@](C)(C(=O)OCCOCCOc6no[n+]([O-])c6S(=O)(=O)c6ccccc6)CC[C@]5(C)CC[C@@]4(C)[C@]3(C)CC[C@H]2C1(C)C | 31.4 | 21.4 | 
O=S(=O)(c1ccccc1)c1c(OCCCO)no[n+]1[O-] |  |  | Activity [1]: Toxic; growth inhibition (GI) (Bel-7402 [2]): Active
CC1(C)[C@@H](O)CC[C@]2(C)[C@H]3C(=O)C=C4[C@@H]5C[C@@](C)(C(=O)NCC(=O)OCCCOc6no[n+]([O-])c6S(=O)(=O)c6ccccc6)CC[C@]5(C)CC[C@@]4(C)[C@]3(C)CC[C@@H]12 | 3.79 | 0.43 | inhibition at 24 h, 10 µM [1]: < 18%; inhibition of growth at 10 µM (Bel-7402 [2]): > 83.5%; Activity (HepG2 [5]): Active; Activity (Bel-7402 [6]): Active; Activity [7]: Non-toxic
CC1(C)[C@@H](O)CC[C@]2(C)[C@H]3C(=O)C=C4[C@@H]5C[C@@](C)(C(=O)NCCOc6no[n+]([O-])c6S(=O)(=O)c6ccccc6)CC[C@]5(C)CC[C@@]4(C)[C@]3(C)CC[C@@H]12 | 7.4 | 2.47 | 
